Results reported in ChEMBL document CHEMBL1129396, “2-amino-4-oxo-5-substituted-pyrrolo[2,3-d]pyrimidines as nonclassical antifolate inhibitors of thymidylate synthase” (J Med Chem, 1996).

Assays:
[1] = target: T1, Bifunctional dihydrofolate reductase-thymidylate synthase (Toxoplasma gondii, UniProt Q07422); experiment: The inhibitory concentration of compound against Dihydrofolate reductases on Toxoplasma gondii
T1 sequence (Q07422 whole entry): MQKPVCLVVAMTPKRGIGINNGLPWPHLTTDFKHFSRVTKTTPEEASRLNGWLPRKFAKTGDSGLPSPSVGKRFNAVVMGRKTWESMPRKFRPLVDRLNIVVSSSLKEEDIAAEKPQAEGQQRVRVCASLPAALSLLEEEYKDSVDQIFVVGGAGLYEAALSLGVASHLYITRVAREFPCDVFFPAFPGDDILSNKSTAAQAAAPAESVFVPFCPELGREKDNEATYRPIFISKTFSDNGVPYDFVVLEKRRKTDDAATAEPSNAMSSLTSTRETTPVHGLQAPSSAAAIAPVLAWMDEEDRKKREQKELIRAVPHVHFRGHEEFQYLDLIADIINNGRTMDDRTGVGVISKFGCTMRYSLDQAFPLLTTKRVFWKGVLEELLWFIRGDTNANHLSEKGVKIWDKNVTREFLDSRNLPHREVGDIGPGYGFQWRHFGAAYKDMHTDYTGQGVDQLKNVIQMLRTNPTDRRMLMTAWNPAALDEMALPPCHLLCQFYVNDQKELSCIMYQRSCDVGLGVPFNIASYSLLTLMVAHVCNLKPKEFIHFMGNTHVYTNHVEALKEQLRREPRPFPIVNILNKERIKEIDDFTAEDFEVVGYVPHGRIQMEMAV
In short: (§1)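 Run at 37 °C with 90 µM dihydrofolic acid as substrate and 119 µM NADPH as cofactor, in the presence of 150 mM KCl.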

Dihydrofolate reductase [2] = target: T2, Dihydrofolate reductase (Rattus norvegicus, UniProt Q920D2); experiment: The inhibitory concentration of compound against Dihydrofolate reductases on rat liver; in short: as §1
T2 sequence (Q920D2 whole entry): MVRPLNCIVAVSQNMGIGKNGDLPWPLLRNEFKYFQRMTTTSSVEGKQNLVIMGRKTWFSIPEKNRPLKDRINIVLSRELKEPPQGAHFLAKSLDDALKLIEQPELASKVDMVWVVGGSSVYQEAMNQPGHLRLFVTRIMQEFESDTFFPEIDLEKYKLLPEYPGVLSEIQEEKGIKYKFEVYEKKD

[3] = test system: Squamous carcinoma cell line; experiment: Growth inhibition of the FaDu Human Squamous Cell carcinoma cell line; assay type: functional, cell-based
[4] = target: Thymidylate synthase (Escherichia coli) (UniProt C3SWJ7); experiment: Percent inhibition of Thymidylate synthase in Escherichia coli; details: concentration not given here
Dihydrofolate reductase [5] = target: T2, Dihydrofolate reductase; experiment: The inhibitory concentration of compound against Dihydrofolate reductases on rat liver (rl); assay type: tissue-based; in short: as §1
Thymidylate synthase [6] = target: Thymidylate synthase (Escherichia coli, UniProt C3SWJ7); experiment: The inhibitory concentration of compound was evaluated on Escherichia coli Thymidylate synthase
Thymidylate synthase [7] = target: T3, Thymidylate synthase (Lactobacillus casei, UniProt P00469); experiment: The inhibitory concentration of compound was evaluated on Lactobacillus casei Thymidylate synthase; set-up: species or system Lacticaseibacillus casei
T3 sequence (P00469 whole entry): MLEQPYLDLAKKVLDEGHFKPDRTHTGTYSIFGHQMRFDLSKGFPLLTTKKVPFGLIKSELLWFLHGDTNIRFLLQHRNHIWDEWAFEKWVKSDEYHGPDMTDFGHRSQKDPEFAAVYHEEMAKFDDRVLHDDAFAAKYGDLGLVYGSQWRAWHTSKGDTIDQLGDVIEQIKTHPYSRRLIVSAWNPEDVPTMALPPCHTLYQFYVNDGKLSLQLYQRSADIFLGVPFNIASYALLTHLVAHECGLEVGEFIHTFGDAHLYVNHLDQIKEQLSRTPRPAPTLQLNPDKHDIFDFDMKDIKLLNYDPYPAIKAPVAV

Thymidylate synthase [8] = target: Thymidylate synthase (Homo sapiens, UniProt P04818); experiment: The inhibitory concentration of compound was evaluated on Human Thymidylate synthase
[9] = target: T4, Thymidylate synthase (Lactobacillus casei) (UniProt P00469); experiment: Percent inhibition of Thymidylate synthase in Lactobacillus casei; details: Lacticaseibacillus casei; concentration not given here
T4 sequence (whole entry): T3 sequence (P00469 whole entry)

Thymidylate synthase (Homo sapiens, UniProt P04818), sequence (P04818 whole entry): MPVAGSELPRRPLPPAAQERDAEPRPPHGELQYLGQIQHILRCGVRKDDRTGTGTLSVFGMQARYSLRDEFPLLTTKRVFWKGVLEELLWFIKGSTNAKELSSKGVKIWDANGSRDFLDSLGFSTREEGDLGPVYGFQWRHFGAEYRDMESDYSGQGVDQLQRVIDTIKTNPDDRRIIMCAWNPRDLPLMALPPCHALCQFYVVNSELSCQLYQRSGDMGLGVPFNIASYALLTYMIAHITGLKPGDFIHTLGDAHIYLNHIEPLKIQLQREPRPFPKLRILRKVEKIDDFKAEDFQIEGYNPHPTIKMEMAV
Thymidylate synthase (Escherichia coli), sequence (C3SWJ7 1-264): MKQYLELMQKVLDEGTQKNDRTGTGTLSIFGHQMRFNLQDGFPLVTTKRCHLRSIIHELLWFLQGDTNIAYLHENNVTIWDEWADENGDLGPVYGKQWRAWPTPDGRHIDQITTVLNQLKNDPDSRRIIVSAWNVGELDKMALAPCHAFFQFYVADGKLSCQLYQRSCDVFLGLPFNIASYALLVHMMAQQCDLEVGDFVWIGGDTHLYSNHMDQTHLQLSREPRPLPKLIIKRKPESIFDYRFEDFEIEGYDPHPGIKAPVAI
Thymidylate synthase (Escherichia coli, UniProt C3SWJ7), sequence (C3SWJ7 whole entry): as the sequence (C3SWJ7 1-264) above

IC50 (Dihydrofolate reductase [2]) [µM]	EC50 [3] [µM]	inhibition [4] [%]	IC50 (Thymidylate synthase [6]) [µM]	IC50 (Thymidylate synthase [7]) [µM]	IC50 (Thymidylate synthase [8]) [µM]	Compound	IC50 [1] [µM]	further results
7470	1.5					Cc1[nH]c2nc(N)[nH]c(=O)c2c1Sc1ccc([N+](=O)[O-])cc1	244	
	> 10	30				COc1ccc(Sc2c(C)[nH]c3nc(N)nc(O)c23)cc1OC		
	6.7					Cc1[nH]c2nc(N)nc(O)c2c1Sc1ccc(Cl)cc1	3.1	IC50 (Dihydrofolate reductase [5]): 24.6 µM
			> 25	> 25	2	Cc1[nH]c2nc(N)[nH]c(=O)c2c1Sc1ccc2ccccc2c1		
		36				Cc1[nH]c2nc(N)nc(O)c2c1Sc1ccc2ccccc2c1		inhibition [9]: 32%
			> 29	100	0.34	Cc1[nH]c2nc(N)nc(O)c2c1Sc1ccncc1		
	1					CN(Cc1ccc(S(=O)(=O)N2CCOCC2)cc1)c1ccc2c3c(cccc13)C(N)=N2		
> 21						COc1ccc(Sc2c(C)[nH]c3nc(N)[nH]c(=O)c23)cc1OC	20	
> 20						Cc1[nH]c2nc(N)[nH]c(=O)c2c1Sc1ccc(Cl)c(Cl)c1	11.7	
	> 10	30	> 30	> 30	30	Cc1[nH]c2nc(N)nc(O)c2c1Sc1ccccc1		
